From ChEMBL document CHEMBL1127802, “Selective inhibitors of monoamine oxidase. 2. Arylamide SAR” (J Med Chem, 1994)

Columns and labels:
[1] = target: T1, Amine oxidase [flavin-containing] A (Rattus norvegicus, UniProt P21396); test: Inhibitory activity against monoamine oxidase A (MAO A) from rat brain using a radiometric procedure with [3H]5-HT
T1 sequence (P21396 whole entry): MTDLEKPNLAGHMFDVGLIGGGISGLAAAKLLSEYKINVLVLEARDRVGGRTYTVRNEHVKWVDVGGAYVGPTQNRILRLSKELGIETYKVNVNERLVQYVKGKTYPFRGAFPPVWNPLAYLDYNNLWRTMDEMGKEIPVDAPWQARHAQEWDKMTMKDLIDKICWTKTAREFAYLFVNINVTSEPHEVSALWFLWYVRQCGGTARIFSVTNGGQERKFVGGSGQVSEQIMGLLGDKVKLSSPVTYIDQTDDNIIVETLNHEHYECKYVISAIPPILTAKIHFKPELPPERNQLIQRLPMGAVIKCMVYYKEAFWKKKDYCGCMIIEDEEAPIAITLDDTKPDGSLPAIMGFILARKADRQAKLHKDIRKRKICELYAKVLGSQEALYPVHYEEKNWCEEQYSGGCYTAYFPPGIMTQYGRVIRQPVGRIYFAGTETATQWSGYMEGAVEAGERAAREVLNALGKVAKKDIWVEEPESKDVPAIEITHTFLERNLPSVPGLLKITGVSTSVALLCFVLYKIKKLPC
In short: (§1)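 Rat brain mitochondrial MAO extract was preincubated with or without inhibitor for 15 min at 37 °C in 50 mM potassium phosphate, pH 7.4. […] Blanks contained 2 mM pargyline. Reactions were stopped with HCl, products extracted into ethyl acetate/toluene and counted by scintillation. Triplicates were averaged as % inhibition, and IC50 was taken from % inhibition vs log concentration.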

[2] = target: T2, MAO B (monoamine oxidase B) (Rattus norvegicus, UniProt P19643); test: Inhibitory activity against monoamine oxidase B (MAO B) from rat brain using a radiometric procedure with [14C]phenylethylamine at 0.1 uM; conditions: rat brain monoamine oxidase B preparation, probe [14C]phenylethylamine
T2 sequence (P19643 whole entry): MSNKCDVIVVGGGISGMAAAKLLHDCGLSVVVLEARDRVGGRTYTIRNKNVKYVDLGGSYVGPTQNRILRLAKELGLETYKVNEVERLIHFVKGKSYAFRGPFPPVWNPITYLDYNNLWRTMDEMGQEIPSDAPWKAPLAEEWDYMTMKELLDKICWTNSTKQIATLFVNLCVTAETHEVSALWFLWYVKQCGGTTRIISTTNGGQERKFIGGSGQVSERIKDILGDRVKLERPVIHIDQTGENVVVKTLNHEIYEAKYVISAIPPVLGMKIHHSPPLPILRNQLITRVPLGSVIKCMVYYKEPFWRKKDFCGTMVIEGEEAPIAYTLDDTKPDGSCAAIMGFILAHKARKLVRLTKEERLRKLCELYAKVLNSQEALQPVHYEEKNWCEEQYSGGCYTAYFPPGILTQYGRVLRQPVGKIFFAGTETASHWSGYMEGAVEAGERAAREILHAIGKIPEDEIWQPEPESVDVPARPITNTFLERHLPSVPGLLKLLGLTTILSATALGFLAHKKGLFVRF
In short: (§2)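 Rat brain mitochondrial MAO extract was preincubated ± inhibitor for 15 min at 37 °C in 50 mM potassium phosphate, pH 7.4. […] Pargyline (2 mM) defined blanks. Acid stop, ethyl acetate/toluene extraction and scintillation counting followed. Triplicate means gave % inhibition, and IC50 was extrapolated from % inhibition vs log concentration plots.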

[3] = target: T2, MAO B (monoamine oxidase B); test: Inhibitory activity against monoamine oxidase B (MAO B) from rat brain using a radiometric procedure with [14C]- phenethylamine at 0.1 uM; conditions: rat brain monoamine oxidase B preparation, probe [14C]-phenethylamine; in short: as §2
[4] = target: T3, MAO A (monoamine oxidase A) (Rattus norvegicus, UniProt P21396); test: Inhibitory activity against monoamine oxidase A (MAO A) from rat brain using a radiometric procedure with [3H]- serotonin at 0.1 uM; conditions: rat brain monoamine oxidase A preparation, probe [3H]-serotonin; in short: as §1
T3 sequence (P21396 whole entry): T1 sequence (P21396 whole entry)

[5] = target: T2, MAO B (monoamine oxidase B); test: (§3) Inhibitory activity against monoamine oxidase B (MAO B) from rat brain using a radiometric procedure with [14C]phenylethylamine at 1 uM; conditions: rat brain monoamine oxidase B preparation, probe [14C]phenylethylamine; in short: as §2
[6] = target: T2, MAO B (monoamine oxidase B); test: Inhibitory activity against monoamine oxidase B (MAO B) from rat brain using a radiometric procedure with [14C]phenylethylamine at 10 uM; conditions: rat brain monoamine oxidase B preparation, probe [14C]phenylethylamine; in short: as §2
[7] = target: T3, MAO A (monoamine oxidase A); test: Inhibitory activity against monoamine oxidase A (MAO A) from rat brain using a radiometric procedure with [3H]5-HT at 10 uM; conditions: rat brain monoamine oxidase A preparation, probe [3H]5-HT; in short: as §1
[8] = target: T3, MAO A (monoamine oxidase A); test: (§4) Inhibitory activity against monoamine oxidase A (MAO A) from rat brain using a radiometric procedure with [3H]5-HT at 1 uM; conditions: rat brain monoamine oxidase A preparation, probe [3H]5-HT; in short: as §1
[9] = target: T3, MAO A (monoamine oxidase A); test: Inhibitory activity against monoamine oxidase A (MAO A) from rat brain using a radiometric procedure with [3H]- serotonin at 1 uM; conditions: rat brain monoamine oxidase A preparation, probe [3H]-serotonin; in short: as §1
[10] = target: T2, MAO B (monoamine oxidase B); test: Inhibitory activity against monoamine oxidase B (MAO B) from rat brain using a radiometric procedure with [14C]- phenethylamine at 1 uM; conditions: rat brain monoamine oxidase B preparation, probe [14C]-phenethylamine; in short: as §2
[11] = target: T2, MAO B (monoamine oxidase B); test: Inhibitory activity against monoamine oxidase B (MAO B) from rat brain using a radiometric procedure with [14C]phenylethylamine at 0.3 uM; conditions: rat brain monoamine oxidase B preparation, probe [14C]phenylethylamine; in short: as §2
[12] = target: T4, Amine oxidase [flavin-containing] B (Rattus norvegicus, UniProt P19643); test: as §3; in short: as §2
T4 sequence (P19643 whole entry): T2 sequence (P19643 whole entry)

[13] = target: T1, Amine oxidase [flavin-containing] A; test: as §4; in short: as §1
[14] = target: T3, MAO A (monoamine oxidase A); test: Inhibitory activity against monoamine oxidase A (MAO A) from rat brain using a radiometric procedure with [3H]- serotonin at 10 uM; conditions: rat brain monoamine oxidase A preparation, probe [3H]-serotonin; in short: as §1

Row | IC50 [1] [nM] | inhibition at 1 µM [5] [%] | inhibition [8] [%] | SMILES | further results
1 | 700 |  |  | CC(=O)Nc1ccc2c(c1)S(=O)(=O)c1ccc(C)cc1C2=O | 
2 | 14 |  |  | CC(=O)Nc1ccc2c(c1)S(=O)(=O)c1ccccc1O2 | inhibition at 0.1 µM [2]: 0%
3 | 120 | 39 |  | CC(=O)Nc1ccc2c(c1)C(=O)c1ccccc1S2(=O)=O | 
4 | 260 | 13 |  | CC(=O)Nc1ccc2c(c1)-c1ccccc1S2(=O)=O | 
5 | 10 |  |  | CCc1ccc2c(c1)C(=O)c1ccc(NC(C)=O)cc1S2(=O)=O | inhibition at 0.3 µM [11]: 15%
6 | 300 |  |  | CC(=O)Nc1ccc2c(c1)oc1ccccc12 | 
7 | 40 | 3 |  | CC(=O)Nc1ccc2c(c1)C(=O)c1ccccc1-2 | 
8 |  | 18 | 60 | CC(=O)Nc1ccc2c(c1)S(=O)(=O)c1ccccc1N2C | 
9 |  | 49 | 17 | CC(=O)Nc1ccc2c(c1)S(=O)(=O)c1ccccc1C2 | 
10 | 60 | -1 |  | CC(=O)Nc1ccc2c(c1)S(=O)(=O)c1ccccc1C2=O | 
11 | 1000 |  |  | O=CNc1ccc2c(c1)-c1ccccc1S2(=O)=O | 

Continued, compound first:

Row | SMILES | IC50 [1] [nM] | inhibition at 1 µM [5] [%] | inhibition [8] [%] | further results
12 | CC(=O)Nc1ccc2oc(=O)c3ccccc3c2c1 |  |  |  | inhibition at 0.1 µM [3]: 23%; inhibition at 0.1 uM [4]: 10%
13 | NC(=O)Nc1ccccc1-c1ccccc1 |  |  |  | inhibition at 10 uM [6]: 13%; inhibition [7]: 22%
14 | NC(=O)Nc1ccc2c(c1)[nH]c1ccccc12 |  | 26 | 74 | 
15 | CC(=O)Nc1ccc2c3ccccc3n(C)c2c1 | 30 |  |  | 
16 | CC(=O)Nc1ccc2c3c([nH]c2c1)CCC(C)(C=O)C3 (stereo not given) |  |  |  | inhibition at 1 µM [9]: 0%; inhibition at 1 µM [10]: 11%
17 | CC(=O)Nc1ccc(Oc2ccc(CS(C)(=O)=O)cc2)cc1 |  | 25 | 31 | 
18 | CC(=O)Nc1ccc2c(c1)S(=O)(=O)c1cc(NC(C)=O)ccc1N2C |  |  |  | inhibition [12]: 7%; inhibition [13]: 2%
19 | CC(=O)Nc1nc2ccccc2[nH]1 |  |  |  | inhibition at 10 uM [6]: -2%; inhibition [7]: 8%
20 | CC(=O)Nc1ccc2c(c1)N(C(C)=O)CC2 |  | -27 | 37 | 
21 | CC(=O)Nc1cc2c(ccc3ccccc32)oc1=O |  |  |  | inhibition at 1 µM [9]: 10%; inhibition at 1 µM [10]: 12%
22 | CC(=O)Nc1cccc(Nc2ccccc2)c1 |  |  |  | inhibition at 10 µM [14]: 44%
23 | CC(=O)NC(C)c1ccc2c(c1)[nH]c1ccccc12 (stereo not given) |  | 20 | 7 | 
24 | CC(=O)Nc1ccc2c3ccccc3n(CCCN3CCN(C)CC3)c2c1 |  |  |  | inhibition [7]: 80%
25 | CC(=O)Nc1ccc2c(c1)C(O)c1ccccc1-2 (stereo not given) | 300 |  |  | 
26 | CC(=O)Nc1ccc2c(c1)CCC2 |  | 37 | 13 | 
27 | CC(=O)Nc1ccc2c(O)c3ccccc3nc2c1 |  | 21 | 72 | 
28 | O=CNc1ccc2c(c1)[nH]c1ccccc12 | 1100 |  |  | 
29 | CC(=O)Nc1ccc2c3c([nH]c2c1)CCCC3 |  | 0 | 35 | 
